Results taken from PMC3431965 (The Journal of organic chemistry, 2012).
Substitutions are numbered along the chain they refer to.

Columns and labels:
[1] = biological target: T1, testicular β-glucosidase 2 (Rattus norvegicus, UniProt Q5M868); assay: Testicular glucosidase assay; assay type: biochemical, Long Evans (LE) rat
T1 sequence (Q5M868 1-912): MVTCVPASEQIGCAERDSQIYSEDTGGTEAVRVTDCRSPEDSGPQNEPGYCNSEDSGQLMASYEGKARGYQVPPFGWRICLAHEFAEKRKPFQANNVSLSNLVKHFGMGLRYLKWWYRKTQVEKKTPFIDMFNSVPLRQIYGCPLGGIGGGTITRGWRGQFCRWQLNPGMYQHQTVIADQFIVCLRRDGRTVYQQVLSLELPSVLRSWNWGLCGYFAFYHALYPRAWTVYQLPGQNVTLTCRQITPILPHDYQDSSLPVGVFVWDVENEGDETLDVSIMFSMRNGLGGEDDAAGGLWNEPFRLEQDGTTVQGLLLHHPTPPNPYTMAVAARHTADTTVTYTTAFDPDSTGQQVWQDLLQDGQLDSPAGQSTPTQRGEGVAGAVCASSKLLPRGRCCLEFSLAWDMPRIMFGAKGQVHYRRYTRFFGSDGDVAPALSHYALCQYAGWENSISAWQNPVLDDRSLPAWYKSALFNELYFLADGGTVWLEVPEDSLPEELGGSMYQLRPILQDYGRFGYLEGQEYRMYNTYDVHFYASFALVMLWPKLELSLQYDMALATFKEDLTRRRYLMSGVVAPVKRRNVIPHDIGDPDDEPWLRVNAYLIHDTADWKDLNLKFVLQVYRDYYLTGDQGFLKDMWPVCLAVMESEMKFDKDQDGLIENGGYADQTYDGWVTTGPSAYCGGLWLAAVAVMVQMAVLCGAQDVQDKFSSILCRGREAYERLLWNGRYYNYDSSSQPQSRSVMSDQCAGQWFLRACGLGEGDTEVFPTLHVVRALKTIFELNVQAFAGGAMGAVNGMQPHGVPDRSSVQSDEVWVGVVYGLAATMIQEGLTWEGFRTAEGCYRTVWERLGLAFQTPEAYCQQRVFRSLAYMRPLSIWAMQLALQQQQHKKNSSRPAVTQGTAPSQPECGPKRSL

[2] = biological target: T2, ceramide-specific glucosyltransferase (Rattus norvegicus, UniProt Q9R0E0); assay: Ceramide-specific glucosyltransferase assay, rat testicular microsomes; assay type: biochemical, Long Evans (LE) rat; conditions: for ceramide-specific glucosyltransferase IC50 (LE rat): rat testicular microsomes, n.i. = no inhibition at 1000 µM concentration
T2 sequence (Q9R0E0 1-394): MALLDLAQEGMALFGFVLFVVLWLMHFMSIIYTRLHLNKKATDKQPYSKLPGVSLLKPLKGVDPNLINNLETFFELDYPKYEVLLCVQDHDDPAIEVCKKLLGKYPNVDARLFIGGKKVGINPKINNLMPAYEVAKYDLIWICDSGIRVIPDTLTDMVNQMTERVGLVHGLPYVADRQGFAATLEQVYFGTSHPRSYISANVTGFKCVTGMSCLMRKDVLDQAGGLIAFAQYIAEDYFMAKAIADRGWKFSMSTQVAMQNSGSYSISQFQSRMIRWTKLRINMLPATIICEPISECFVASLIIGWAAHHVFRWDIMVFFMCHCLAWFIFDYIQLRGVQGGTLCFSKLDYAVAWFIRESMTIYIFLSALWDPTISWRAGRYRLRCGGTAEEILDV

β-glucosidase (almond) = assay: Glycosidase inhibition assay, β-glucosidase; assay type: biochemical; conditions: 100 µM compound; substrate at Km
Procedure, shortened: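 Enzyme is added last; incubation is 4–5 min at room temperature, then 0.2 M sodium borate (pH 9.8) quenches. Absorbance at 405 nm gives % remaining activity at 100 µM compound. IC50 comes from non-linear fitting of relative activity versus concentration to a Hill-slope equation.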

[3] = system: β-mannosidase (Roman snail); assay: Glycosidase inhibition assay, β-mannosidase; assay type: biochemical; conditions: 100 µM compound; substrate at Km
Procedure, shortened: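 Test compound is at 100 µM. Enzyme addition starts the reaction, which runs 4–5 min at room temperature before quenching with 0.2 M sodium borate (pH 9.8). Absorbance is read at 405 nm and given as % remaining activity.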

[4] = biological target: α-galactosidase (green coffee beans) (Coffea arabica, UniProt Q42656); assay: biochemical; conditions: for remaining activity at 100 µM: read-out: α-Gal % Ra (% remaining activity at 100 µM)
[5] = biological target: T3, ceramide-specific glucosyltransferase (Mus musculus, UniProt O88693); assay: Ceramide-specific glucosyltransferase assay, mouse testicular microsomes; assay type: biochemical, C57BL/6 mouse; conditions: for ceramide-specific glucosyltransferase IC50 (C57BL/6, mouse): mouse testicular microsomes, n.i. = no inhibition at 1000 µM concentration
T3 sequence (O88693 1-394): T2 sequence (Q9R0E0 1-394) with E96D, R164K, K249R, A377T

[6] = biological target: β-galactosidase (Escherichia coli) (Escherichia coli, UniProt P00722); assay: biochemical; conditions: for remaining activity at 100 µM: read-out: β-Gal % Ra (% remaining activity at 100 µM)
[7] = biological target: T4, α-mannosidase (jack bean) (Canavalia ensiformis, UniProt C0HJB3); assay: Glycosidase inhibition assay, α-mannosidase; assay type: biochemical; conditions: for remaining activity at 100 µM: read-out: α-Man % Ra (% remaining activity at 100 µM)
T4 sequence (C0HJB3 1-562 limits assumed): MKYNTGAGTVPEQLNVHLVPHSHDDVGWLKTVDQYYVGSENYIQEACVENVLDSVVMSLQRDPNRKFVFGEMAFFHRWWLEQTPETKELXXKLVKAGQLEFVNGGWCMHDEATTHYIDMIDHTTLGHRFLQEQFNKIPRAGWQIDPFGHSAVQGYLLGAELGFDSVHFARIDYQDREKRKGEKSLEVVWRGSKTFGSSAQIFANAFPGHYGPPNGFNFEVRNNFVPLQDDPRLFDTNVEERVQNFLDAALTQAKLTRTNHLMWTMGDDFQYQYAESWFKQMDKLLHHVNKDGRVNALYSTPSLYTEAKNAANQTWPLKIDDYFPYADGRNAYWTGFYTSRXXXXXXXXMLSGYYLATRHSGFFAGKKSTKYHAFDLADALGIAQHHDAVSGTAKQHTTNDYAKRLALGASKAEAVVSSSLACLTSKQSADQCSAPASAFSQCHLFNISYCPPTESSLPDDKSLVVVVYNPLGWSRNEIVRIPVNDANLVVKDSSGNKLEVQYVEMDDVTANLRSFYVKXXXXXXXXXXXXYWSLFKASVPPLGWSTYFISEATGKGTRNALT
T4 sequence (C0HJB3 563-981 partner limits assumed): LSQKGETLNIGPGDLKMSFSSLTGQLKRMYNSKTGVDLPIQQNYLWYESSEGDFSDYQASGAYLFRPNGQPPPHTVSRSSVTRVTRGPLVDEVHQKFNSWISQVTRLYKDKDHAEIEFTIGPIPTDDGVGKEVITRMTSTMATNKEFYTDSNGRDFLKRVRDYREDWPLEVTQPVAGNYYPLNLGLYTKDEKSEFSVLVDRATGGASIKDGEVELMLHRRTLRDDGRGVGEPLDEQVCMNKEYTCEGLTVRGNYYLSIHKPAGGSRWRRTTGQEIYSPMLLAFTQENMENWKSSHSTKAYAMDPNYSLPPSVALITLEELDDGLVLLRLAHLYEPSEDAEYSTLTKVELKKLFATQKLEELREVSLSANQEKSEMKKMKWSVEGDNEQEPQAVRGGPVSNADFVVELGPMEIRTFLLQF
Procedure, shortened: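 Enzyme starts the reaction with test compound at 100 µM. After 4–5 min at room temperature, 0.2 M sodium borate (pH 9.8) quenches it. Absorbance is read at 405 nm and reported as % remaining activity.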

[8] = system: α-glucosidase (Saccharomyces cerevisiae); assay: Glycosidase inhibition assay, α-glucosidase; assay type: biochemical; conditions: substrate at Km; for α-Glc % Ra (% remaining activity at 100 µM): 100 µM compound
spermatogenesis = conditions: C57B1/6J-related mouse strains; cited from earlier work
human spermatogenesis = conditions: cited from earlier work
[9] = 100 µM compound, substrate at Km

α-galactosidase (green coffee beans), sequence (Q42656 16-378): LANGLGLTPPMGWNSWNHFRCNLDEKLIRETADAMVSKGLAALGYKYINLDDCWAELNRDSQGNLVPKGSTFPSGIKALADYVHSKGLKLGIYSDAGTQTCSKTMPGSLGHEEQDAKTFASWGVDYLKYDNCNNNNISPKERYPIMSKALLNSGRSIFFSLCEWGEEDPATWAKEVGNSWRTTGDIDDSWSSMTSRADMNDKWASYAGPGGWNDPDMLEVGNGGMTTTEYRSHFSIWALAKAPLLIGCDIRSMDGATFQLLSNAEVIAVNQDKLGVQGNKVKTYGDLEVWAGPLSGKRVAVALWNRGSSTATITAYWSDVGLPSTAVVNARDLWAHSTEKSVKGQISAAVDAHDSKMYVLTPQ
β-galactosidase (Escherichia coli), sequence (P00722 2-1024): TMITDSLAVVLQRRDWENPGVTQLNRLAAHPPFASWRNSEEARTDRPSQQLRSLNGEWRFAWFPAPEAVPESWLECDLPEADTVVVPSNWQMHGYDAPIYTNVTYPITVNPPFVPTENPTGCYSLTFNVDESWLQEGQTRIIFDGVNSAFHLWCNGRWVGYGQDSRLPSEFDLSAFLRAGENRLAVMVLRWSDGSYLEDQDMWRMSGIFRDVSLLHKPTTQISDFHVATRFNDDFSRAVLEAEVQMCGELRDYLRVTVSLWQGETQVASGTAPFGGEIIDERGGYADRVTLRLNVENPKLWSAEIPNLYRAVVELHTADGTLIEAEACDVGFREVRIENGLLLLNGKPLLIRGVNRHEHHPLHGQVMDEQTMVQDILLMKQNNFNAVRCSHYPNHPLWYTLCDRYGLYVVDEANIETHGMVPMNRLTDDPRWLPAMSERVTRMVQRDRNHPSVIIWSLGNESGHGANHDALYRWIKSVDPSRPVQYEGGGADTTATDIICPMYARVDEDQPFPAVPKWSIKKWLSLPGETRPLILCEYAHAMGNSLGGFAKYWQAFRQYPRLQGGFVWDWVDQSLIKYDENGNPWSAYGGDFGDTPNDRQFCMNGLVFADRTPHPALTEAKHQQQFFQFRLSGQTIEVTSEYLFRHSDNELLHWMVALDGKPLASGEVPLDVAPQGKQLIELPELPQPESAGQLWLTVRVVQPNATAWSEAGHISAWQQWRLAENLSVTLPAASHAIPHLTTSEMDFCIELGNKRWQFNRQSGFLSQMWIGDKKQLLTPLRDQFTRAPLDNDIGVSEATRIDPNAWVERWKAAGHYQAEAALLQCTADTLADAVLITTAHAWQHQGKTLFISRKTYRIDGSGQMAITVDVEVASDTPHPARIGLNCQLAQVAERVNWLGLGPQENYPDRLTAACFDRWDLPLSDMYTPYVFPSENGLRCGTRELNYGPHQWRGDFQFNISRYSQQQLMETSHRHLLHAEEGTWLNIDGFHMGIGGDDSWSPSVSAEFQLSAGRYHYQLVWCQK

SMILES | IC50 [1] [µM] | ceramide-specific glucosyltransferase IC50 (LE rat) [2] | β-Glc % Ra (% remaining activity at 100 µM) (β-glucosidase (almond)) [%] | β-Man % Ra (% remaining activity at 100 µM) [3] [%] | remaining activity at 100 µM [4] [%] | ceramide-specific glucosyltransferase IC50 (C57BL/6, mouse) [5] | remaining activity at 100 µM [6] [%] | remaining activity at 100 µM [7] [%] | α-Glc % Ra (% remaining activity at 100 µM) [8] [%] | β-glucosidase 2 IC50 (LE rat) ([1]; rat testicular microsomes, n.i. = no inhibition at 1000 µM concentration) | α-Gal % Ra (% remaining activity at 100 µM) [4, 9] [%] | β-Gal % Ra (% remaining activity at 100 µM) [6, 9] [%] | α-Man % Ra (% remaining activity at 100 µM) [7, 9] [%] | IC50 [2] [µM] | IC50 [5] [µM] | effect on spermatogenesis (spermatogenesis) | IC50 ([8]; read-out: α-Glc IC50) [µM] | effects on human spermatogenesis (human spermatogenesis)
CCCCCCCCCN1C/C=C\[C@@H](O)[C@H](O)[C@@H](O)C1 [Compound 4, (3S,4S,5R,Z)-1-Nonyl-1,2,3,4,5,8-hexahydroazocine-3,4,5-triol] | 904 | n.i. | 44 | 99 | 100 | n.i. | 90 | 100 | 90 | – | – | – | – | – | – | – | – | –
CCCCN1C[C@@H](O)[C@@H](O)[C@@H](O)[C@H](O)[C@@H](O)C1 [Compound 5, (3S,4R,5S,6R,7R)-1-Butylazocane-3,4,5,6,7-pentaol] | – | n.i. | 87 | 100 | – | n.i. | – | – | 89 | did not show inhibitory activity and n.i. | 100 | 95 | 100 | – | – | – | – | –
CCCCN1[C@H](CO)C(O)[C@H]1CO [Compound 22, ((2R,4R)-1-Butyl-3-hydroxyazetidine-2,4-diyl)dimethanol] | > 300 | – | 93 | 99 | 100 | – | 99 | 99 | 100 | – | – | – | – | > 300 | > 300 | – | – | –
CCCCCCCCCN1[C@H](CO)C(O)[C@H]1CO [Compound 23, ((2R,4R)-3-Hydroxy-1-nonylazetidine-2,4-diyl)dimethanol] | > 300 | – | 95 | 115 | 99 | – | 88 | 100 | 100 | – | – | – | – | > 300 | > 300 | – | – | –
CCCCN1[C@@H](CO)C(O)[C@@H]1CO [Compound 26, ((2S,4S)-1-Butyl-3-hydroxyazetidine-2,4-diyl)dimethanol] | > 300 | – | 82 | 95 | 98 | – | 96 | 98 | 90 | – | – | – | – | > 300 | > 300 | – | – | –
CCCCCCCCCN1[C@@H](CO)C(O)[C@@H]1CO [Compound 27, ((2S,4S)-3-Hydroxy-1-nonyl-azetidine-2,4-diyl)dimethanol] | 70 | – | 95 | 106 | 57 | – | 99 | 99 | 100 | – | – | – | – | > 300 | > 300 | – | – | –
CCCCN1C[C@H](O)[C@@H](O)[C@H](O)[C@H]1CO [NB-DNJ, N-butyldeoxynojirimycin] | – | – | – | – | – | – | – | – | – | – | – | – | – | – | – | active | 1030 | no discernible effects
